Source: ChEMBL document CHEMBL1143070, “Catechin gallates are NADP+-competitive inhibitors of glucose-6-phosphate dehydrogenase and other enzymes that employ NADP+ as a coenzyme” (Bioorg Med Chem, 2008)
Active and inactive are the calls of the source. No cut-off for these calls is given here.

Key:
[1] = (§1) Inhibition of G6PD-mediated NADPH production in mouse 3T3-L1 cells; format: cell-based
Summary of the method: (§2)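 Fully differentiated 3T3-L1 adipocytes were lysed in NETN buffer and spun at 4 °C; supernatants were used at once. 1.0 µg protein was incubated at 30 °C with inhibitor (DMSO <0.2% v/v) in 0.1 mol/L Tris pH 7.5, 150 mmol/L NaCl, 6 mmol/L MgCl2, 0.5 mmol/L G6P, 0.5 mmol/L 6-phosphogluconate and 0.25 mmol/L NADP+. Total NADPH production was normalized to Bradford protein. Values are means of three independent experiments.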

[2] = target: T1, Glucose-6-phosphate 1-dehydrogenase (Saccharomyces cerevisiae S288c, UniProt P11412); experiment: Inhibition of yeast G6PD
T1 sequence (P11412 whole entry): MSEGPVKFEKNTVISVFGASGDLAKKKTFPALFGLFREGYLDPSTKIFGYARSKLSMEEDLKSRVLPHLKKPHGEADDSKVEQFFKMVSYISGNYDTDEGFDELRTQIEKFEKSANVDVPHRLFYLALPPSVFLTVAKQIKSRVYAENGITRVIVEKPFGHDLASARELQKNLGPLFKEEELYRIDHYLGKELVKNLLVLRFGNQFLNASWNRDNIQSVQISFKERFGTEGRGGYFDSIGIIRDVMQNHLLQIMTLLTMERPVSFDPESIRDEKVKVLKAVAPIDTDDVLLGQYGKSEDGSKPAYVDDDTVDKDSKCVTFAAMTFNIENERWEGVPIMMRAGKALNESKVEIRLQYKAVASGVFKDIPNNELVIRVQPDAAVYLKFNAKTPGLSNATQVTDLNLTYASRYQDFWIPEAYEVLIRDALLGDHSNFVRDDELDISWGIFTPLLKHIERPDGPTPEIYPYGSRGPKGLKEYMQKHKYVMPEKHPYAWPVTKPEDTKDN

[3] = system: 3T3-L1; experiment: Ratio of IC50 for yeast G6PD to IC50 for G6PD-mediated NADPH production in mouse 3T3-L1 cells; format: cell-based
[4] = target: 6-phosphogluconate dehydrogenase, decarboxylating (Saccharomyces cerevisiae) (UniProt P38720); experiment: Inhibition of 6PGD
Chain of 6-phosphogluconate dehydrogenase, decarboxylating (Saccharomyces cerevisiae) (P38720 whole entry, looked up): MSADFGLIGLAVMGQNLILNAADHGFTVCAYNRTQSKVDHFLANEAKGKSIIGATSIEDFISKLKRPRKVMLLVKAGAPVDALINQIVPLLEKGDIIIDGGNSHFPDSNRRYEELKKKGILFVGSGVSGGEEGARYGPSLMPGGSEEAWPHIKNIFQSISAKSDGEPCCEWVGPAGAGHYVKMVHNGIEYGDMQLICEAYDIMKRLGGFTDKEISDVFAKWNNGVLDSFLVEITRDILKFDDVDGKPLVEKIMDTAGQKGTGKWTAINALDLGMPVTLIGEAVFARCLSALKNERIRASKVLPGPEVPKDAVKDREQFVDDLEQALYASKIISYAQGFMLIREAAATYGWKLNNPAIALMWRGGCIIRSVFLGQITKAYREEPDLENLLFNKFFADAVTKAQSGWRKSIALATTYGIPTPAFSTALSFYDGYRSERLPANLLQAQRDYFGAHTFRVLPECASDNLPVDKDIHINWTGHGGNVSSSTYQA

[5] = Inhibition of IDH
[6] = system: Homo sapiens; experiment: Plasma concentration in human at 50 mg, po; settings: in vivo
[7] = system: 3T3-L1; experiment: as §1; format: cell-based; summary of the method: as §2
[8] = system: 3T3-L1; experiment: Inhibition of G6PD-mediated NADPH production in mouse 3T3-L1 cells at above 100 umol/L; format: cell-based; summary of the method: as §2

SMILES | IC50 [1] | IC50 [2] | Ratio IC50 [3] | IC50 [4] | IC50 [5] | concentration [6] | Activity [7] | inhibition [8]
O=C(O[C@@H]1Cc2c(O)cc(O)cc2O[C@@H]1c1ccc(O)c(O)c1)c1cc(O)c(O)c(O)c1 [EPICATECHIN GALLATE] | 25 µM | 0.18 µM | 100 | 1.21 µM | 10.8 µM | – | – | –
O=C(O[C@@H]1Cc2c(O)cc(O)cc2O[C@@H]1c1cc(O)c(O)c(O)c1)c1cc(O)c(O)c(O)c1 [EPIGALOCATECHIN GALLATE] | 25 µM | 0.25 µM | 100 | 0.72 µM | 6.44 µM | 300 nM | – | –
Oc1cc(O)c2c(c1)O[C@@H](c1cc(O)c(O)c(O)c1)[C@H](O)C2 [(-)-GALLOCATECHIN] | – | > 1000 µM | – | – | > 1000 µM | – | inactive | –
Oc1cc(O)c2c(c1)O[C@H](c1ccc(O)c(O)c1)[C@H](O)C2 [(-)-EPICATECHIN] | – | > 1000 µM | – | – | > 1000 µM | – | inactive | –
Oc1cc(O)c2c(c1)O[C@@H](c1ccc(O)c(O)c1)[C@H](O)C2 [(-)-CATECHIN] | – | > 1000 µM | – | – | > 1000 µM | – | inactive | –
C[C@]12CC[C@H](O)CC1=CC[C@@H]1[C@@H]2CC[C@]2(C)C(=O)CC[C@@H]12 | – | – | – | – | – | – | – | 40%
Oc1cccc(/C=N/NC(=S)N/N=C/c2cccc(O)c2O)c1O | – | 56.4 µM | – | – | – | – | – | –
O=C(O[C@@H]1Cc2c(O)cc(O)cc2O[C@H]1c1ccc(O)c(O)c1)c1cc(O)c(O)c(O)c1 [(-)-CATECHINGALLATE] | 25 µM | 0.24 µM | 100 | 1.28 µM | 6.62 µM | – | – | –
O=C(O[C@@H]1Cc2c(O)cc(O)cc2O[C@H]1c1cc(O)c(O)c(O)c1)c1cc(O)c(O)c(O)c1 [GALLOCATECHIN GALLATE] | 25 µM | 0.23 µM | 100 | 1.45 µM | 2.72 µM | – | – | –
Oc1cc(O)c2c(c1)O[C@H](c1cc(O)c(O)c(O)c1)[C@H](O)C2 [EPIGALLOCATECHIN] | – | > 1000 µM | – | – | > 1000 µM | – | inactive | –
CCOc1cccc(-c2cc(C(=O)N/N=C/c3ccccc3O)[nH]n2)c1 | – | 21.8 µM | – | – | – | – | – | –
